From ChEMBL document CHEMBL2311431, “Synthesis and biological evaluation of some 5-arylidene-2-(1,3-thiazol-2-ylimino)-1,3-thiazolidin-4-ones as dual anti-inflammatory/antimicrobial agents” (Bioorg Med Chem, 2013)
In brackets after ≈: the same amount, converted by molar mass.

Assays:
Mus musculus [1] = assay: Acute toxicity in AKR mouse up to 0.5 mmol/kg, ip; format: organism-based; details: in vivo
Mus musculus [2] = assay: Antiinflammatory activity in AKR mouse assessed as inhibition of carrageenan-induced paw edema at 0.01 mmol/kg, ip measured after 3.5 hrs of carrageenan-challenge; format: functional
Summary of the method: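 AKR mice of both sexes (pregnant females excluded), 6-10 per group, fasted during the experiment. Edema induced by intradermal 0.05 mL of 2% carrageenin into the right hind paw. Compound given at 0.01 mmol/kg ip, suspended in water with Tween-80, at the same time as carrageenin.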

[3] = target: T1, Prostaglandin G/H synthase 1 (Ovis aries) (UniProt P05979); assay: Inhibition of ovine COX1 assessed as inhibition of PGF2a production by enzyme immunoassay; parameters: concentration or dose not given beside the values; details: concentration not given here
T1 sequence (whole entry): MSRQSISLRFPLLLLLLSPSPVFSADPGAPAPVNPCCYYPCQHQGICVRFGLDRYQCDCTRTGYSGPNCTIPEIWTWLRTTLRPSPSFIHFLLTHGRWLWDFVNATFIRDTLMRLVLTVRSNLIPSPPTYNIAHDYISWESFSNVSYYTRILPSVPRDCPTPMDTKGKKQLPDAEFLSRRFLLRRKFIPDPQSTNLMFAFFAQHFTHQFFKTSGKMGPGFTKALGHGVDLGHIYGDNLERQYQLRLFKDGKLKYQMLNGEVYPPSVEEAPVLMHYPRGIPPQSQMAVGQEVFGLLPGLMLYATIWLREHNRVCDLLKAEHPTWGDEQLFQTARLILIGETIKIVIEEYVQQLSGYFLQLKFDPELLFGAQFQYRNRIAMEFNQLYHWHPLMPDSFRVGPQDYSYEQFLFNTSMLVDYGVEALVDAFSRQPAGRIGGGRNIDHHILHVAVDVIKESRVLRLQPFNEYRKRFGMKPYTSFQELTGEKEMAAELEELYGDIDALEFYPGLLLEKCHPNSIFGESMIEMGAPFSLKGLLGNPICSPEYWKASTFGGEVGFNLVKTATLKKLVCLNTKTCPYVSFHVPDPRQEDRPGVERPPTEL
Summary of the method: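 Ovine COX-1 from a commercial screening kit, tested with 0.1 µM arachidonic acid, which is below the saturating level. COX-derived PGH2 is reduced by SnCl2 to PGF2a, quantified by enzyme immunoassay with a broad prostaglandin antibody. At least triplicate.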

[4] = Inhibition of soybean lipoxygenase assessed as inhibition of sodium linolate conversion to 13-hydroperoxylinoleic acid after 4 mins by spectrophotometry; parameters: species or system Glycine max; details: read-out: IC50
Aspergillus niger [5] = assay: Fungicidal activity against Aspergillus niger ATCC 6275 after 72 hrs by serial subcultivation method; format: functional; details: ATCC 6275, 72 h
Aspergillus niger [6] = assay: Antifungal activity against Aspergillus niger ATCC 6275 after 72 hrs by serial dilution technique; format: functional; details: ATCC 6275, 72 h
Summary of the method: (§1)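 Serial dilution in malt broth; compounds from 1 mg/ml stocks in 5% DMSO; 72 h at 28 °C. MIC is the lowest concentration with no visible growth under a binocular microscope. Run in duplicate, repeated three times.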

Aspergillus fumigatus [7] = assay: Fungicidal activity against Aspergillus fumigatus after 72 hrs by serial subcultivation method; format: functional
Aspergillus flavus [8] = assay: Fungicidal activity against Aspergillus flavus ATCC 9643 after 72 hrs by serial subcultivation method; format: functional; details: ATCC 9643, 72 h
Trichoderma viride [9] = assay: Fungicidal activity against Trichoderma viride IAM 5061 after 72 hrs by serial subcultivation method; format: functional; details: IAM 5061, 72 h
Penicillium ochrochloron [10] = assay: Fungicidal activity against Penicillium ochrochloron ATCC 9112 after 72 hrs by serial subcultivation method; format: functional; details: ATCC 9112, 72 h
Aspergillus flavus [11] = assay: Antifungal activity against Aspergillus flavus ATCC 9643 after 72 hrs by serial dilution technique; format: functional; details: ATCC 9643, 72 h; summary of the method: as §1
Talaromyces funiculosus [12] = assay: Fungicidal activity against Penicillium funiculosum ATCC 36839 after 72 hrs by serial subcultivation method; format: functional; details: ATCC 36839, 72 h
Aspergillus fumigatus [13] = assay: Antifungal activity against Aspergillus fumigatus after 72 hrs by serial dilution technique; format: functional; summary of the method: as §1
Trichoderma viride [14] = assay: Antifungal activity against Trichoderma viride IAM 5061 after 72 hrs by serial dilution technique; format: functional; details: IAM 5061, 72 h; summary of the method: as §1
Penicillium ochrochloron [15] = assay: Antifungal activity against Penicillium ochrochloron ATCC 9112 after 72 hrs by serial dilution technique; format: functional; details: ATCC 9112, 72 h; summary of the method: as §1
Talaromyces funiculosus [16] = assay: Antifungal activity against Penicillium funiculosum ATCC 36839 after 72 hrs by serial dilution technique; format: functional; details: ATCC 36839, 72 h; summary of the method: as §1
Escherichia coli [17] = assay: Bactericidal activity against Escherichia coli ATCC 35210 after 72 hrs by serial subcultivation method; format: functional; details: ATCC 35210, 72 h
Pseudomonas aeruginosa [18] = assay: Bactericidal activity against Pseudomonas aeruginosa ATCC 27853 after 72 hrs by serial subcultivation method; format: functional; details: ATCC 27853, 72 h
Listeria monocytogenes [19] = assay: Bactericidal activity against Listeria monocytogenes NCTC 7973 after 72 hrs by serial subcultivation method; format: functional; details: NCTC 7973, 72 h
Bacillus cereus [20] = assay: Bactericidal activity against Bacillus cereus clinical isolate after 72 hrs by serial subcultivation method; format: functional
Micrococcus flavus [21] = assay: Bactericidal activity against Micrococcus flavus ATCC 10240 after 72 hrs by serial subcultivation method; format: functional; details: ATCC 10240, 72 h
Staphylococcus aureus [22] = assay: Bactericidal activity against Staphylococcus aureus ATCC 6538 after 72 hrs by serial subcultivation method; format: functional; details: ATCC 6538, 72 h
Escherichia coli [23] = assay: Antibacterial activity against Escherichia coli ATCC 35210 after 24 hr by microdilution test; format: functional; details: ATCC 35210, 24 h
Summary of the method: (§2)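 Broth microdilution in LB medium, about 1.0×10^4 cfu per well; compounds from 1 mg/ml stocks in 5% DMSO. Incubated 24 h. MIC is the lowest concentration with no visible growth under a binocular microscope. Run in duplicate, repeated three times.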

Listeria monocytogenes [24] = assay: Antibacterial activity against Listeria monocytogenes NCTC 7973 after 24 hr by microdilution test; format: functional; details: NCTC 7973, 24 h; summary of the method: as §2
Pseudomonas aeruginosa [25] = assay: Antibacterial activity against Pseudomonas aeruginosa ATCC 27853 after 24 hr by microdilution test; format: functional; details: ATCC 27853, 24 h; summary of the method: as §2
Micrococcus flavus [26] = assay: Antibacterial activity against Micrococcus flavus ATCC 10240 after 24 hr by microdilution test; format: functional; details: ATCC 10240, 24 h; summary of the method: as §2
Bacillus cereus [27] = assay: Antibacterial activity against Bacillus cereus clinical isolate after 24 hr by microdilution test; format: functional; summary of the method: as §2
Staphylococcus aureus [28] = assay: Antibacterial activity against Staphylococcus aureus ATCC 6538 after 24 hr by microdilution test; format: functional; details: ATCC 6538, 24 h; summary of the method: as §2

SMILES | Activity (Mus musculus [1]) | inhibition in vivo at 10 µmol/kg (Mus musculus [2]) | inhibition [3] | IC50 [4] | MFC (Aspergillus niger [5]) | MIC (Aspergillus niger [6]) | MFC (Aspergillus fumigatus [7]) | MFC (Aspergillus flavus [8]) | MFC (Trichoderma viride [9]) | MFC (Penicillium ochrochloron [10]) | MIC (Aspergillus flavus [11]) | MFC (Talaromyces funiculosus [12]) | MIC (Aspergillus fumigatus [13]) | MIC (Trichoderma viride [14]) | MIC (Penicillium ochrochloron [15]) | MIC (Talaromyces funiculosus [16]) | MBC (Escherichia coli [17]) | MBC (Pseudomonas aeruginosa [18]) | MBC (Listeria monocytogenes [19]) | MBC (Bacillus cereus [20]) | further results
Cc1csc(/N=C2\NC(=O)/C(=C/c3ccccc3Cl)S2)n1 | Non-toxic | 43% | 97% | 79 µM | 20.9 µM (≈ 7.02 µg/mL) | 14.9 µM (≈ 5 µg/mL) | 20.9 µM (≈ 7.02 µg/mL) | 20.9 µM (≈ 7.02 µg/mL) | 20.9 µM (≈ 7.02 µg/mL) | 20.9 µM (≈ 7.02 µg/mL) | 20.9 µM (≈ 7.02 µg/mL) | 20.9 µM (≈ 7.02 µg/mL) | 17.9 µM (≈ 6.01 µg/mL) | 17.9 µM (≈ 6.01 µg/mL) | 14.9 µM (≈ 5 µg/mL) | 17.9 µM (≈ 6.01 µg/mL) | 119 µM (≈ 40 µg/mL) | 119 µM (≈ 40 µg/mL) | 119 µM (≈ 40 µg/mL) | 119 µM (≈ 40 µg/mL) | MBC (Micrococcus flavus [21]): 59.6 µM (≈ 20 µg/mL); MBC (Staphylococcus aureus [22]): 119 µM (≈ 40 µg/mL); MIC (Escherichia coli [23]): 119 µM (≈ 40 µg/mL); MIC (Listeria monocytogenes [24]): 119 µM (≈ 40 µg/mL); MIC (Pseudomonas aeruginosa [25]): 59.6 µM (≈ 20 µg/mL); MIC (Micrococcus flavus [26]): 29.8 µM (≈ 10 µg/mL); MIC (Bacillus cereus [27]): 59.6 µM (≈ 20 µg/mL); MIC (Staphylococcus aureus [28]): 59.6 µM (≈ 20 µg/mL)
O=C1N/C(=N\c2nc(-c3ccccc3)cs2)S/C1=C\c1ccccc1 | Non-toxic | 59.3% | 67% | 66 µM | 25.2 µM (≈ 9.16 µg/mL) | 19 µM (≈ 6.91 µg/mL) | 25.2 µM (≈ 9.16 µg/mL) | 25.2 µM (≈ 9.16 µg/mL) | 25.2 µM (≈ 9.16 µg/mL) | 25.2 µM (≈ 9.16 µg/mL) | 19 µM (≈ 6.91 µg/mL) | 25.2 µM (≈ 9.16 µg/mL) | 19 µM (≈ 6.91 µg/mL) | 12.6 µM (≈ 4.58 µg/mL) | 19 µM (≈ 6.91 µg/mL) | 19 µM (≈ 6.91 µg/mL) | 108 µM (≈ 39.3 µg/mL) | 108 µM (≈ 39.3 µg/mL) | 27 µM (≈ 9.81 µg/mL) | 27 µM (≈ 9.81 µg/mL) | MBC (Micrococcus flavus [21]): 27 µM (≈ 9.81 µg/mL); MBC (Staphylococcus aureus [22]): 108 µM (≈ 39.3 µg/mL); MIC (Escherichia coli [23]): 54 µM (≈ 19.6 µg/mL); MIC (Listeria monocytogenes [24]): 27 µM (≈ 9.81 µg/mL); MIC (Pseudomonas aeruginosa [25]): 27 µM (≈ 9.81 µg/mL); MIC (Micrococcus flavus [26]): 27 µM (≈ 9.81 µg/mL); MIC (Bacillus cereus [27]): 6.8 µM (≈ 2.47 µg/mL); MIC (Staphylococcus aureus [28]): 54 µM (≈ 19.6 µg/mL)
O=C1N/C(=N\c2nc(-c3ccccc3)cs2)S/C1=C\c1cccc(Cl)c1 | Non-toxic | 51% | 65% | 88 µM | 25.2 µM (≈ 10 µg/mL) | 19 µM (≈ 7.56 µg/mL) | 25.2 µM (≈ 10 µg/mL) | 25.2 µM (≈ 10 µg/mL) | 25.2 µM (≈ 10 µg/mL) | 25.2 µM (≈ 10 µg/mL) | 19 µM (≈ 7.56 µg/mL) | 25.2 µM (≈ 10 µg/mL) | 19 µM (≈ 7.56 µg/mL) | 12.6 µM (≈ 5.01 µg/mL) | 19 µM (≈ 7.56 µg/mL) | 19 µM (≈ 7.56 µg/mL) | 50.4 µM (≈ 20.1 µg/mL) | 50.4 µM (≈ 20.1 µg/mL) | 50.4 µM (≈ 20.1 µg/mL) | 25.2 µM (≈ 10 µg/mL) | MBC (Micrococcus flavus [21]): 50.4 µM (≈ 20.1 µg/mL); MBC (Staphylococcus aureus [22]): 50.4 µM (≈ 20.1 µg/mL); MIC (Escherichia coli [23]): 25.2 µM (≈ 10 µg/mL); MIC (Listeria monocytogenes [24]): 25.2 µM (≈ 10 µg/mL); MIC (Pseudomonas aeruginosa [25]): 25.2 µM (≈ 10 µg/mL); MIC (Micrococcus flavus [26]): 25.2 µM (≈ 10 µg/mL); MIC (Bacillus cereus [27]): 25.2 µM (≈ 10 µg/mL); MIC (Staphylococcus aureus [28]): 25.2 µM (≈ 10 µg/mL)
